In PMC10864842 (Saudi Pharmaceutical Journal : SPJ, 2024):
Values joined by “and” are separate entries in the source; they are usually repeats but may differ in a detail not shown here. Equal values may be shown once. Read-outs that look alike come from different tables or passages of the source.

Columns and labels:
[1] = system: MDA-MB-231 cells; experiment: qRT-PCR relative gene expression of P53, BAX and BCL-2; assay type: cell-based; settings: MDA-MB-231, 48 h
Procedure, shortened: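 RNA was extracted from cells after 48 h of treatment with test compound, and its purity was checked by nanodrop. P53, BAX and BCL-2 expression was normalised to β-actin as the housekeeping gene. Treated and untreated cells were compared by ANOVA.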

[2] = MTT assay on oral epithelial normal cells; assay type: cell-based
Procedure, shortened: (§1)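 Cells kept in DMEM with 10% (v/v) FBS and 1% (v/v) streptomycin/penicillin at 37 °C and 5% CO2. About 10^4 cells/ml were seeded and grown for 24 h. Test compounds in DMSO were added at 6.25, 12.5, 25, 50 and 100 µg/ml for 24 and 48 h. Medium was replaced with 5 mg/mL MTT for 3–4 h. Formazan was dissolved in acidified isopropanol and read at 630 nm. Viability is expressed as % of untreated cells.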

[3] = system: MDA-MB-231 cells; experiment: DNA fragmentation by gel electrophoresis; assay type: cell-based; settings: post-treatment
Procedure, shortened: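 MDA-MB-231 cells kept in DMEM with 10% FBS and 1% streptomycin/penicillin at 37 °C, 5% CO2. Genomic DNA was extracted with a commercial kit from cells before and after test compound treatment, and its quality was checked by nanodrop. DNA plus 1X loading dye was run on agarose gel, viewed under a UV transilluminator and imaged on a gel documentation system. Doxorubicin served as reference.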

[4] = biological target: T1, KSP ATPase (Homo sapiens, UniProt P52732); experiment: Microtubule-activated KSP ATPase kinetic assay; assay type: biochemical
T1 sequence (P52732 1-1056): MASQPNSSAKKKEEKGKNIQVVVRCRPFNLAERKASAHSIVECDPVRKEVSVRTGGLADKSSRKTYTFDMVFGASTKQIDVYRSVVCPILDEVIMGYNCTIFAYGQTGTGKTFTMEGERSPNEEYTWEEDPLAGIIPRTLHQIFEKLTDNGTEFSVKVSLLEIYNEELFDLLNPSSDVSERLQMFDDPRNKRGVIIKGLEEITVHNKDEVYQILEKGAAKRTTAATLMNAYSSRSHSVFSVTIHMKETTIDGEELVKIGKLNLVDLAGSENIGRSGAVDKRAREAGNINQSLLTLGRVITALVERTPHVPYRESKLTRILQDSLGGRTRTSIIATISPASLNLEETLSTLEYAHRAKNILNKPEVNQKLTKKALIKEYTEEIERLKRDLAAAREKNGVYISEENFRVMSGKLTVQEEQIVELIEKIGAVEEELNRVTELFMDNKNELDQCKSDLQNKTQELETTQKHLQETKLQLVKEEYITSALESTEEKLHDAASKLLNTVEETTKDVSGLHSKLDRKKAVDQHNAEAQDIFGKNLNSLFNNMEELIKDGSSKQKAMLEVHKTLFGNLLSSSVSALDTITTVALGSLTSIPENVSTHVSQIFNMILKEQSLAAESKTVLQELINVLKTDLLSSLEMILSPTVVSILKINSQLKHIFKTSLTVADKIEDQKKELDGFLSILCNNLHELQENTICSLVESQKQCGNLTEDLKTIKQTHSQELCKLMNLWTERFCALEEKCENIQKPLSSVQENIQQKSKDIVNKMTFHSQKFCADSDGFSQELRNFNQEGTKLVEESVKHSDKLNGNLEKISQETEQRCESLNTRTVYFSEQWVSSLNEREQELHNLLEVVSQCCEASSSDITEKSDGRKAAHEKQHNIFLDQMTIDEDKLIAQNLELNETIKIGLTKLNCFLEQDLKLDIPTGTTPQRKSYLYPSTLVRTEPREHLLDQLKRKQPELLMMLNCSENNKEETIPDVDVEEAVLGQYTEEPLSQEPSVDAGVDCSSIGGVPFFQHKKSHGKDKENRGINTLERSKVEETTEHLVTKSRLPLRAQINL

[5] = system: MDA-MB-231 cells; experiment: Morphological study by inverted microscope; assay type: cell-based; settings: 48 h
Procedure, shortened: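 MDA-MB-231 cells were grown in DMEM with 10% FBS and 1% streptomycin/penicillin at 37 °C, 5% CO2. They were treated with varying concentrations of test compound for 48 h and examined by inverted light microscopy. Phenotypic changes were scored as cell shrinkage, apoptotic body formation and membrane blebbing.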

[6] = system: MDA-MB-231 breast cancer cells; experiment: MTT assay on MDA-MB-231 cells; assay type: cell-based; settings: Homo sapiens
Procedure, shortened: as §1

[7] = system: MDA-MB-231 cells; experiment: Annexin V-FITC/PI flow cytometry; assay type: cell-based; settings: MDA-MB-231, Annexin V-FITC & PI, post-treatment
Procedure, shortened: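 MDA-MB-231 cells were kept in DMEM with 10% FBS and 1% streptomycin/penicillin at 37 °C under 5% CO2. Cells were treated with the test compound for 48 h, with doxorubicin as the standard and untreated cells for comparison. Cells were then harvested, rinsed, suspended in PBS, stained with Annexin V-FITC/PI and held 20 min in the dark before flow cytometry. Early apoptosis was Annexin V+/PI−; late apoptosis was Annexin V+/PI+.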

[8] = biological target: PI3Kδ (Homo sapiens, UniProt O00329); experiment: PI3Kδ inhibition assay; assay type: biochemical
Chain of PI3Kδ (O00329 whole entry): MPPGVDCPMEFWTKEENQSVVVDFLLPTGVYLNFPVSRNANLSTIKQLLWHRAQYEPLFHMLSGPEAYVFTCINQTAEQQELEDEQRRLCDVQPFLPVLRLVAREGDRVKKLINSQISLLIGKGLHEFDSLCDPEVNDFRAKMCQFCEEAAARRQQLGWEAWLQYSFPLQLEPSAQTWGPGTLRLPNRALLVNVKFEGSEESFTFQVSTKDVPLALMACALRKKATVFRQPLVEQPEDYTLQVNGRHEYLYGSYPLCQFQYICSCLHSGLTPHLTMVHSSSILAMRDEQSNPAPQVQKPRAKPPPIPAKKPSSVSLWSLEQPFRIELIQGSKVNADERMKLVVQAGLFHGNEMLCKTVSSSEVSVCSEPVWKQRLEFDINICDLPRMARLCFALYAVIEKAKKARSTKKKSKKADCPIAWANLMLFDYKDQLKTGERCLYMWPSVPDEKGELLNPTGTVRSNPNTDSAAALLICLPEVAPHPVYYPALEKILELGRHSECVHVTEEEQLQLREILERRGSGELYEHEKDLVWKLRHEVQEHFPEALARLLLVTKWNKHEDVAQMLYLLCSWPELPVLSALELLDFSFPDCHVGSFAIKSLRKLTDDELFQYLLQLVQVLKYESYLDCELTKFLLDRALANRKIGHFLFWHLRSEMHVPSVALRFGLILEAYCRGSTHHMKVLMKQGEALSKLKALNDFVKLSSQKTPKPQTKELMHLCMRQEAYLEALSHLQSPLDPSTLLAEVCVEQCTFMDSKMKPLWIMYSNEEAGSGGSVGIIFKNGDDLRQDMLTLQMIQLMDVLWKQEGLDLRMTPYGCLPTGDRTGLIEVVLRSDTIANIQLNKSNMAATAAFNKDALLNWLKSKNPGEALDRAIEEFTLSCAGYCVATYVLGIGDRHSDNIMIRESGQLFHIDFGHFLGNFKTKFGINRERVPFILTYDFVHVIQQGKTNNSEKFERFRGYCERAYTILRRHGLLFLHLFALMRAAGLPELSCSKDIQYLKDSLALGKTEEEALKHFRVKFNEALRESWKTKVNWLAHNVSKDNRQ
Chain of PI3Kδ (P27986 whole entry partner): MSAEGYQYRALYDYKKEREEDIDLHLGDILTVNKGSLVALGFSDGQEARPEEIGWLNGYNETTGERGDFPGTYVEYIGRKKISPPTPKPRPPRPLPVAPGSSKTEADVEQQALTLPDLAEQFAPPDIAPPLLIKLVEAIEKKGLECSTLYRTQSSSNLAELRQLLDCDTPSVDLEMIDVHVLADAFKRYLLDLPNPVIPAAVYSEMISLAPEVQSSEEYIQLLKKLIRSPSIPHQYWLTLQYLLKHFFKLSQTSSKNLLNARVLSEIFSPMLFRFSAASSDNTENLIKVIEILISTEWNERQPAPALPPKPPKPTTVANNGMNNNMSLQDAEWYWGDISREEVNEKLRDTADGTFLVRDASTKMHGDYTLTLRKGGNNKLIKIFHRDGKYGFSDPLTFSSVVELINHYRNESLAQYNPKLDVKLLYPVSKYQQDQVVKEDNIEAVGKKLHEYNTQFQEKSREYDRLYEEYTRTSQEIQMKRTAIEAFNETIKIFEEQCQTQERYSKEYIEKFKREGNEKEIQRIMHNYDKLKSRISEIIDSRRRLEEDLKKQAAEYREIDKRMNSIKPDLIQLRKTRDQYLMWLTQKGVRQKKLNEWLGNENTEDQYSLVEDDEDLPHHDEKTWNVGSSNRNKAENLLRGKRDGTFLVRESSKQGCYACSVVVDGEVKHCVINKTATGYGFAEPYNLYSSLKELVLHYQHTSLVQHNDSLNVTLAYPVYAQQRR

[9] = biological target: T1, KSP ATPase; experiment: Microtubule-activated KSP ATPase end-point assay; assay type: biochemical; settings: read-out: KSP ATPase inhibition [%]

IC50 at 48 h [2]: 92.1 µg/mL and 222 µM
IC50 [4]: 0.0684 µM
IC50 ([6]; MDA-MB-231, 24 h, read-out: IC50 after 24 h (µM)): 21.5 µM
IC50 ([6]; MDA-MB-231, 24 h, read-out: IC50 after 24 h in µg/mL): 8.94 ± 0.08 µg/mL
IC50 ([6]; MDA-MB-231, 48 h, read-out: IC50 after 48 h (µM)): 9.97 µM
IC50 ([6]; MDA-MB-231, 48 h, read-out: IC50 after 48 h in µg/mL): 4.14 ± 0.11 µg/mL
IC50 [8]: 0.0454 ± 0.00205 µM
inhibition at 2 µM [9]: 93.3 ± 2.1%
Structure (SMILES): O=c1c2cc(Cl)ccc2nc(SCc2ccc(F)cc2)n1-c1ccc(F)cc1 [Compound 3e, 6-Chloro-2-((4-fluorobenzyl)thio)-3-(4-fluorophenyl)quinazolin-4(3H)-one]
Relative gene expression of BAX [1]: significant overexpression
Relative gene expression of BCL-2 [1]: downregulation
Relative gene expression of P53 [1]: significant overexpression
DNA fragmentation [3]: internucleosomal fragmentation was noticed
Morphological changes of treated cells [5]: cell shrinkage, apoptotic bodies formation, and membrane blebbing
Number of cells in the early and late apoptosis versus untreated cells [7]: significant increase
